Assay results as given in ChEMBL document CHEMBL2169833, “Solubility-driven optimization of phosphodiesterase-4 inhibitors leading to a clinical candidate” (J Med Chem, 2012).
≈ marks a conversion by molar mass, not a printed value.

Experiments:
[1] = Volume of distribution at steady state in rat at 1.05 umol/kg, iv; format: ADME, organism-based; details: in vivo, read-out: Vdss
How it was run: (§1)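 Rat PK after iv and po dosing, some compounds given as the potassium or sodium salt. Vehicle was PBS or 25/75 PEG200/PBS. Dose matched formulation strength: iv 1.05, 2.1 or 4.2 μmol/kg; po 2.1 or 4.2 μmol/kg. For some compounds iv and po used the same dose (2.1 or 4.2 μmol/kg).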

[2] = Tmax in rat at 2.1 umol/kg, po; format: ADME, organism-based; details: in vivo; how it was run: as §1
[3] = Cmax in rat at 2.1 umol/kg, po; format: ADME, organism-based; set-up: dose 2.1 umol/kg, route oral; details: in vivo; how it was run: as §1
Rattus norvegicus [4] = assay: (§2) Oral bioavailability in rat at 2.1 umol/kg; format: ADME, organism-based; details: in vivo; how it was run: as §1
[5] = molecular target: 3',5'-cyclic-AMP phosphodiesterase 4B (Homo sapiens, UniProt Q07343); assay: Inhibition of human PDE4B-mediated [3H]CAMP hydrolysis after 30 to 60 mins by scintillation proximity assay
Chain of 3',5'-cyclic-AMP phosphodiesterase 4B (Q07343 whole entry): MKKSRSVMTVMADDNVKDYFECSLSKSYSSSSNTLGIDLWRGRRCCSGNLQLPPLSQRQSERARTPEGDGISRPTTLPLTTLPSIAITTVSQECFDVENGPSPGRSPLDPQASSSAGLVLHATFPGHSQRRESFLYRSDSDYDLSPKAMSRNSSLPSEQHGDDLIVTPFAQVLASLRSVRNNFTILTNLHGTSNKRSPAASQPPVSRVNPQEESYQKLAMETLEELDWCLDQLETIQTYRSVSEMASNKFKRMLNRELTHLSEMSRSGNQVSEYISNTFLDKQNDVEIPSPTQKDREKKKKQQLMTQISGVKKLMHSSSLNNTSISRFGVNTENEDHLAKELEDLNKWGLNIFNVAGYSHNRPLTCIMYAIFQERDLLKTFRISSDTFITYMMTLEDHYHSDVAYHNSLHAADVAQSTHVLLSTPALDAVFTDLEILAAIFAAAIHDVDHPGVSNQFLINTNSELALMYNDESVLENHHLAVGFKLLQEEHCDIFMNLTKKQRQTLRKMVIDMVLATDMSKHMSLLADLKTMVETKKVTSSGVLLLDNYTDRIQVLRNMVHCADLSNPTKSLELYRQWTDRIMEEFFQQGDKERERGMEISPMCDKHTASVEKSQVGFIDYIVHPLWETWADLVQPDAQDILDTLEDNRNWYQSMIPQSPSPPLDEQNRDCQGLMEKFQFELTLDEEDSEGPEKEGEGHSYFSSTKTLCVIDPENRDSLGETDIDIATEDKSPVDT
How it was run: (§3)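 Enzyme was diluted in 10 mM Tris-HCl pH 7.5 with 1 mM EDTA to give 10–30% substrate hydrolysis. Substrate was [3H]-cAMP (0.1 μCi) with 1 μM cAMP. Inhibitors were tested at 10 concentrations with 1% DMSO, 30−60 min at room temperature, stopped with PDE SPA beads and counted. IC50 came from curves. Mean of ≥2 experiments in duplicate, SEM where n ≥ 3.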

[6] = AUC total in rat at 2.1 umol/kg, po; format: ADME, organism-based, Plasma; details: plasma, 2.1 umol/kg; how it was run: as §1
[7] = molecular target: 3',5'-cyclic-AMP phosphodiesterase 4D (Homo sapiens, UniProt Q08499); assay: Inhibition of human PDE4D-mediated [3H]CAMP hydrolysis after 30 to 60 mins by scintillation proximity assay; how it was run: as §3
Chain of 3',5'-cyclic-AMP phosphodiesterase 4D (Q08499 whole entry): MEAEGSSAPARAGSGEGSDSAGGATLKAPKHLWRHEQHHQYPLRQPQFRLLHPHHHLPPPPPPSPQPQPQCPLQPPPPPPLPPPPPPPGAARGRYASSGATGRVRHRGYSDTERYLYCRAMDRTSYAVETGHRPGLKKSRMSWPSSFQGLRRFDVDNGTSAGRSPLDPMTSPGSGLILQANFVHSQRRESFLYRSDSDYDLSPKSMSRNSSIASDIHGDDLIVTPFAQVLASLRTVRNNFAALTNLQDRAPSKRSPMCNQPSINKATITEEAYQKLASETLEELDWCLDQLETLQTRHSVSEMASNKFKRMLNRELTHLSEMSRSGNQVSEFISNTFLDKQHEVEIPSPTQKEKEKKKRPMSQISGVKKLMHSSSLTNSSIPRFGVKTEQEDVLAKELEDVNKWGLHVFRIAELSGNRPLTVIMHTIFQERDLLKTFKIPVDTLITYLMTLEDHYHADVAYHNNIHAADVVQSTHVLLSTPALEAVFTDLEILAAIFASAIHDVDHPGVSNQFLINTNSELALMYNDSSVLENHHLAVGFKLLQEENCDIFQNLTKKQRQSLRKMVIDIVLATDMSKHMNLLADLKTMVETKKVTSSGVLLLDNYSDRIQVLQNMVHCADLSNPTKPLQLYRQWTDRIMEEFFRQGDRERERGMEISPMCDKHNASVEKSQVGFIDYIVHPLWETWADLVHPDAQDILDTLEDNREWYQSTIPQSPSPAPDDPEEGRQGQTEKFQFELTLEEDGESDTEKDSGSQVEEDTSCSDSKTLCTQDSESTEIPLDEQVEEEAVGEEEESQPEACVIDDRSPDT

[8] = Thermodynamic aqueous solubility of the compound at pH 6.8; format: physicochemical; details: buffer; for solubility thermodynamic: read-out: Therm_solubility
[9] = molecular target: 3',5'-cyclic-AMP phosphodiesterase 4A (Homo sapiens, UniProt P27815); assay: Inhibition of human PDE4A-mediated [3H]CAMP hydrolysis after 30 to 60 mins by scintillation proximity assay; how it was run: as §3
Chain of 3',5'-cyclic-AMP phosphodiesterase 4A (P27815 whole entry): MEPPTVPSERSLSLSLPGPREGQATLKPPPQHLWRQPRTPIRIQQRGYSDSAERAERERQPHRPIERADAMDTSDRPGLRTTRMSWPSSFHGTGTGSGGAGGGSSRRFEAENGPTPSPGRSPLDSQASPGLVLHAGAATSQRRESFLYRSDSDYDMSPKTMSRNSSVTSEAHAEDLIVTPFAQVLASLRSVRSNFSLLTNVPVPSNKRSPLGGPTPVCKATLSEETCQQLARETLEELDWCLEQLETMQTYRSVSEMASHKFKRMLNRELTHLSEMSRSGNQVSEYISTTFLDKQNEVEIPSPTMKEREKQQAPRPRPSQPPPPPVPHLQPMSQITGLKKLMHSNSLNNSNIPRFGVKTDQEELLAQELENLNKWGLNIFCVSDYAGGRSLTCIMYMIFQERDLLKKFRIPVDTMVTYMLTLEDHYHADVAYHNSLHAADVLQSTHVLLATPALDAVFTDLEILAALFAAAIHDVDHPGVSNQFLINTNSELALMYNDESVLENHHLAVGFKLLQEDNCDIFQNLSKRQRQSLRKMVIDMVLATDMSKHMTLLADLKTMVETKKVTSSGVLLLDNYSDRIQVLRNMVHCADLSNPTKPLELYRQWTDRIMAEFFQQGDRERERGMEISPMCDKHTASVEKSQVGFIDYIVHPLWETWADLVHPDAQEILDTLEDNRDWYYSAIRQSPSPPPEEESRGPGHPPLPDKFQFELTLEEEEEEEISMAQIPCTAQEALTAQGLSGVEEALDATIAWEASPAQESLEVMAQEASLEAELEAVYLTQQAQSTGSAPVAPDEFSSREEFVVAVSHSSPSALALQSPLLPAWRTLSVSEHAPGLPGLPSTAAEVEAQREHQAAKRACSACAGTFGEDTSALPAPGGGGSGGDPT

[10] = Half life in rat at 2.1 umol/kg, po; format: ADME, organism-based; details: in vivo; how it was run: as §1
[11] = Clearance in rat at 1.05 umol/kg, iv; format: ADME, organism-based; details: in vivo; how it was run: as §1
Phosphodiesterase 4 = Phosphodiesterase 4 (Homo sapiens, UniProt P27815+Q08499+Q07343+Q08493); assay: Inhibition of PDE4 in human PBMC assessed as inhibition of LPS-induced TNFalpha production incubated for 10 mins prior to LPS-challenge measured after 20 hrs by sandwich ELISA
How it was run: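 Human PBMC were isolated from normal donors by Ficoll−Hypaque and grown at 1 × 10⁶ cells/mL in RPMI1640 with 10% FCS. Compound was preincubated 10 min, then LPS added (10 ng/mL, stock added). Cells were incubated 20 h at 37 °C in 5% CO₂. Supernatant TNF-α was measured by sandwich ELISA at OD405 (sensitivity ~10 pg/mL). IC50 came from inhibition curves.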

[12] = Oral bioavailability in rat at 4.2 umol/kg; format: ADME, organism-based; details: in vivo, 4.2 umol/kg; how it was run: as §1
[13] = Cmax in rat at 4.2 umol/kg, po; format: ADME, organism-based; set-up: dose 4.2 umol/kg, route oral; details: in vivo; how it was run: as §1
[14] = AUC total in rat at 4.2 umol/kg, po; format: ADME, organism-based, Plasma; details: plasma, 4.2 umol/kg; how it was run: as §1
[15] = Half life in rat at 4.2 umol/kg, po; format: ADME, organism-based; details: in vivo; how it was run: as §1
[16] = Volume of distribution at steady state in rat at 4.2 umol/kg, iv; format: ADME, organism-based; details: in vivo, read-out: Vdss; how it was run: as §1
[17] = Clearance in rat at 4.2 umol/kg, iv; format: ADME, organism-based; details: in vivo; how it was run: as §1
[18] = Tmax in rat at 4.2 umol/kg, po; format: ADME, organism-based; details: in vivo; how it was run: as §1
Mus musculus = assay: Antiinflammatory activity in po dosed BALB/c mouse assessed as inhibition of LPS-induced neutrophil influx into BALF administered 1 hr prior to LPS-challenge measured after 3 hrs; format: functional
How it was run: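 Mice were given vehicle (PEG200:saline 1:1) or compound orally at 1−30 mg/kg, 1 h before LPS challenge. The control group got vehicle with PBS challenge. Animals were killed 3 h after challenge. Pooled from two experiments, 6−15 mice per group. Mann−Whitney test versus vehicle/LPS animals.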

Rattus norvegicus [19] = assay: Antiinflammatory activity in po dosed ovalbumin-sensitized Brown Norway rat assessed as inhibition of ovalbumin-induced eosinophil influx into BALF administered 2 hrs prior to ovalbumin-challenge measured after 24 hrs; format: functional
How it was run: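 Brown Norway rats were actively sensitized and dosed orally at 0.3, 1 or 3 mg/kg, or with vehicle PEG200:saline 1:1, 2 h before inhaled ovalbumin challenge. Saline-challenged rats served as controls. Eosinophils were counted in BAL fluid 24 h after challenge. Mean ± SEM, 5−10 animals per group. ED50 was estimated.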

[20] = AUC total in ferret at 3.42 umol/kg, ig; format: ADME, organism-based, Mustela putorius furo; details: plasma, po
How it was run: (§4)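 Ferret PK after intragastric dosing as a solution in PEG200/saline (50/50, v/v) at 3.42 μmol/kg, with one compound at 2.98 μmol/kg. Plasma levels were measured. Detection limits were 0.5 μM for roflumilast and <0.02 μM for its N-oxide metabolite.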

[21] = Tmax in ferret at 3.42 umol/kg, ig; format: ADME, organism-based, Mustela putorius furo; details: in vivo, po; how it was run: as §4
[22] = Cmax in ferret at 3.42 umol/kg, ig; format: ADME, organism-based, Mustela putorius furo; set-up: dose 3.42 umol/kg, route intragastric; details: in vivo, po; how it was run: as §4
[23] = Half life in ferret at 3.42 umol/kg, ig; format: ADME, organism-based, Mustela putorius furo; details: in vivo, po; how it was run: as §4
Mustela putorius furo = assay: Toxicity in ferret assessed as emesis at 0.075 to 4.8 mg/kg, po after 4 hrs; format: organism-based; set-up: dose 0.075-4.8 mg/kg, route oral; details: in vivo
[24] = Cmax in po dosed rat; format: ADME, organism-based; set-up: route oral; details: in vivo; how it was run: as §1
[25] = Tmax in po dosed rat; format: ADME, organism-based; details: in vivo; how it was run: as §1
[26] = Clearance in iv dosed rat; format: ADME, organism-based; details: in vivo; how it was run: as §1
[27] = Thermodynamic solubility of the compound at pH 1; format: physicochemical; details: buffer
[28] = Oral bioavailability in rat; format: ADME, organism-based; details: in vivo; how it was run: as §1
Rattus norvegicus [29] = assay: Half life in po dosed rat; format: ADME, organism-based; details: in vivo; how it was run: as §1
[30] = Volume of distribution at steady state in iv dosed rat; format: ADME, organism-based; details: in vivo, read-out: Vdss; how it was run: as §1
[31] = AUC total in po dosed rat; format: ADME, organism-based; details: plasma; how it was run: as §1
[32] = as §2; format: ADME, organism-based; details: in vivo, 2.1 umol/kg; how it was run: as §1

## N#Cc1cccc(-c2nc(N3CCC(C(=O)O)CC3)cc3cccnc23)c1
[1]
  Vd: 0.72 L/kg
[2]
  Tmax: 2.15 h
[3]
  Cmax: 2.8 µM
Rattus norvegicus [4]
  F: 158%
[5]
  IC50: 0.168 µM
[6]
  AUC: 46.1 µM·h
[7]
  IC50: 0.019 µM
[8]
  solubility thermodynamic: > 4000 µg/mL
[9]
  IC50: 0.271 µM
[10]
  half-life: 23 h
[11]
  clearance: 0.0696 L/h/kg
Phosphodiesterase 4
  IC50: 0.851 µM

## N#Cc1cccc(-c2nc([C@H]3CC[C@H](C(=O)O)CC3)cc3cccnc23)c1
[5]
  IC50: 0.093 µM
[7]
  IC50: 0.041 µM
[12]
  bioavailability: 92%
[8]
  Therm_solubility: 430 µg/mL
[9]
  IC50: 0.16 µM
Phosphodiesterase 4
  IC50: 0.053 µM

## N#Cc1cccc(-c2nc([C@H]3CC[C@H](C(=O)[O-])CC3)cc3cccnc23)c1.[K+]
[13]
  Cmax: 8.3 µM
[14]
  AUC: 1880 µM·h
[15]
  half-life: 193 h
[16]
  Vd: 0.25 L/kg
[17]
  clearance: 0.0132 L/h/kg
[18]
  Tmax: 25 h

## O=C(O)C1CCN(c2cc3cccnc3c(-c3cccc(F)c3)n2)CC1
[5]
  IC50: 1.33 µM
[7]
  IC50: 0.051 µM
[8]
  solubility thermodynamic: > 4000 µg/mL
[9]
  IC50: 0.587 µM
Phosphodiesterase 4
  IC50: 0.769 µM

## O=C(O)[C@H]1CC[C@H](c2cc3cccnc3c(-c3cccc(F)c3)n2)CC1
Mus musculus
  ED50: 11.2 mg/kg
Rattus norvegicus [19]
  ED50: 1.2 mg/kg
[5]
  IC50: 0.034 µM
[7]
  IC50: 0.032 µM
[20]
  AUC: 59.3 µM·h
[8]
  Therm_solubility: 920 µg/mL
[21]
  Tmax: 1.5 h
[9]
  IC50: 0.123 µM
[22]
  Cmax: 12.3 µM
[23]
  half-life: 3.2 h
Mustela putorius furo
  Activity: Non-toxic
Phosphodiesterase 4
  IC50: 0.126 µM

## CSc1cccc(-c2nc(N3CCC(C(=O)O)CC3)cc3cccnc23)c1
[5]
  IC50: 1.33 µM
[7]
  IC50: 0.051 µM
[8]
  solubility thermodynamic: 378 µg/mL (≈ 996 µM)
[9]
  IC50: 0.587 µM

## O=C(O)C1CCN(c2cc3cccnc3c(-c3cccc(Cl)c3)n2)CC1
[5]
  IC50: 0.187 µM
[7]
  IC50: 0.03 µM
[8]
  solubility thermodynamic: 140 µg/mL (≈ 381 µM)
[9]
  IC50: 0.364 µM
Phosphodiesterase 4
  IC50: 0.541 µM

## O=C(O)C1CCN(c2cc3cccnc3c(-c3cccc(OC(F)(F)F)c3)n2)CC1
[5]
  IC50: 0.225 µM
[7]
  IC50: 0.03 µM
[8]
  solubility thermodynamic: 1950 µg/mL (≈ 4670 µM)
[9]
  IC50: 0.371 µM

## O=C(O)c1ccc(-c2cc3cccnc3c(-c3ccc4nonc4c3)n2)cc1
[24]
  Cmax: 2.4 µM
[25]
  Tmax: 3.5 h
[26]
  clearance: 0.14 L/h/kg
[27]
  Therm_solubility: 0.04 µg/mL
[8]
  solubility thermodynamic: 2 µg/mL (≈ 5.43 µM)
[28]
  bioavailability: 8%
Rattus norvegicus [29]
  t1/2: 12 h
[30]
  Vd: 0.37 L/kg
[31]
  AUC: 8.72 µM·h
Phosphodiesterase 4
  IC50: 0.0676 µM

## O=C([O-])[C@H]1CC[C@H](c2cc3cccnc3c(-c3cccc(OC(F)(F)F)c3)n2)CC1.[K+]
[1]
  Vd: 0.36 L/kg
[2]
  Tmax: 7.42 h
[3]
  Cmax: 3.6 µM
[32]
  bioavailability: 107%
[6]
  AUC: 84 µM·h
[10]
  half-life: 29 h
[11]
  clearance: 0.039 L/h/kg
